We go through 6 compounds from ChEMBL document CHEMBL1123855, “Synthesis of glycopyranosylphosphonate analogues of certain natural nucleoside diphosphate sugars as potential inhibitors of glycosyltransferases” (J Med Chem, 1987).

Calls of active or inactive are those of the source. The rule behind the calls is not given here.

Test [1] relates to Vero. Kind of test: In vitro antiviral activity was evaluated against vero cell lines infected with herpes simplex virus type-2; non toxic at concentrations as high as 50000 uM. The test is classed as functional, cell-based. The following applies: Chlorocebus sabaeus.
Test [2] relates to Vero. Briefly: In vitro antiviral activity was evaluated against vero cell lines infected with Parainfluenza virus type 3; non toxic at concentrations as high as 50000 uM. The conditions noted are these: Chlorocebus sabaeus. The test is classed as functional, cell-based.
Test [3] deals with Vero. Kind of test: In vitro antiviral activity was evaluated against vero cell lines infected with adenovirus type 2; non toxic at concentrations as high as 50000 uM. Format: functional, cell-based. The following applies: Chlorocebus sabaeus.
Test [4] deals with CCRF-CEM. Kind of test: In vitro antitumor activity was evaluated against human T-lymphoblastic leukemia cell lines; no = No activity. Format: functional, cell-based.
The next test deals with L1210. Kind of test: In vitro antitumor activity was evaluated against L1210 leukemia cell lines; No activity. Format: functional, cell-based. The following applies: Mus musculus.
In test [5] the test system is Vero. Kind of test: In vitro antiviral activity was evaluated against vero cell lines infected with rhino virus; non toxic at concentrations as high as 50000 uM. The following applies: Chlorocebus sabaeus. The test is classed as functional, cell-based.
Test [6] concerns WIL2. Briefly: In vitro antitumor activity was evaluated against human B-lymphoblastic leukemia cell lines; no = No activity. Format: functional, cell-based.
Test [7] deals with Vero. Kind of test: In vitro antiviral activity was evaluated against vero cell lines infected with visna virus; non toxic at concentrations as high as 50000 uM. Format: functional, cell-based. The following applies: Chlorocebus sabaeus.
The test system of test [8] is WIL2. Kind of test: In vitro antitumor activity was evaluated against human B-lymphoblastic leukemia cell lines; Slight activity. The test is classed as functional, cell-based.
The subject of test [9] is CCRF-CEM. Kind of test: In vitro antitumor activity was evaluated against human T-lymphoblastic leukemia cell lines; Slight activity. Format: functional, cell-based.
The subject of test [10] is Vero. Kind of test: In vitro antiviral activity was evaluated against vero cell lines infected with influenza virus; Slightly active at concentrations as high as 50000 uM. The test is classed as functional, cell-based. The conditions noted are these: Chlorocebus sabaeus.
In test [11] the target is N-acetyllactosaminide alpha-1,3-galactosyltransferase (Mus musculus) (UniProt P23336). Kind of test: Inhibition of galactosyltransferase activity secreted by L1210 leukemia cells grown in mouse peritoneal ascites at 50 ug/mL (89 uM). Format: cell-based. Summed up:
(§1)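 Galactosyltransferase from cell-free ascites fluid of DBA/2J mice implanted 5-7 days earlier with 10^5 L1210 cells, cells removed by centrifugation. Medium: ovalbumin 1 mg/mL acceptor, 0.1 M cacodylate pH 7.0, 10 mM MnCl2, 2 mM AMP, inhibitor 20 or 50 ug/mL, UDP-galactose varied 1-80 uM plus UDP-[3H]galactose. 30 min, 37 °C. Stopped with PTA/HCl; washed precipitate scintillation-counted. Duplicates.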

For test [12] the target is unchanged. Briefly: Inhibition of galactosyltransferase activity secreted by L1210 leukemia cells grown in mouse peritoneal ascites at 20 ug/mL (35 uM). The test is classed as cell-based. The method, boiled down: as §1

N-acetyllactosaminide alpha-1,3-galactosyltransferase (Mus musculus), sequence (P23336 whole entry): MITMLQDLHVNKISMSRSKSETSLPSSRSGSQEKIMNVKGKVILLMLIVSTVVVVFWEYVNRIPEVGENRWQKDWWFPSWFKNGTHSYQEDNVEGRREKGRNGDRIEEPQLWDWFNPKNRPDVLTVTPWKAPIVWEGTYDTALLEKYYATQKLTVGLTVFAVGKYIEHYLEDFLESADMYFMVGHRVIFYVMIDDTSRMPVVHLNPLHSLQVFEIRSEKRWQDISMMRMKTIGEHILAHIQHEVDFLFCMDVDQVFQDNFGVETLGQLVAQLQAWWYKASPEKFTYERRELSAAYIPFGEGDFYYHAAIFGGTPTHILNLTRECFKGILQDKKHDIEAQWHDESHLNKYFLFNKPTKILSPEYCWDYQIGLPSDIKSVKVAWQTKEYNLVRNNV

`O=P(O)(O)[C@H]1O[C@@H](CO)[C@H](O)[C@H](O)[C@@H]1O` (stereo in doubt; 19): the outcome in the test on Vero [1], in the test with Vero [2], in the test on Vero [3], in the test with Vero [5] and in the test on Vero [7] was inactive. Besides, the Cytotoxiciy result with CCRF-CEM [4], in the test with L1210 and with WIL2 [6] was “No activity” throughout.

As to `O=P(O)(O)[C@H]1O[C@@H](CO)[C@H](O)[C@H](O)[C@@H]1O` (stereo in doubt; 17), the result in the test with Vero [1], with Vero [2], with Vero [3], in the test with Vero [5] and in the test on Vero [7] was inactive. Moreover, the Cytotoxiciy result in the test on CCRF-CEM [4], in the test with L1210 and in the test with WIL2 [6] was “No activity” each time.

As for `CC(=O)OP(=O)(O)C1OC(COCc2ccccc2)C(OCc2ccccc2)C(OCc2ccccc2)C1OCc1ccccc1` (stereo not drawn), the result in the test on Vero [1], in the test on Vero [2], in the test with Vero [3], with Vero [5] and in the test on Vero [7] was inactive. Besides, the Cytotoxiciy entry with CCRF-CEM [4], in the test on L1210 and with WIL2 [6] was “No activity” each time.

Take `Nc1ncnc2c1ncn2C1O[C@H](COP(=O)(O)OP(=O)(O)C2O[C@H](CO)[C@@H](O)[C@H](O)[C@H]2O)[C@@H](O)[C@H]1O` (stereo partly drawn): the result in the test on Vero [1], in the test on Vero [2], with Vero [3], in the test with Vero [5] and with Vero [7] was inactive. Besides, the Cytotoxiciy result is “Weak activity” with WIL2 [8], “No activity” with L1210 and “Weak activity” with CCRF-CEM [9].

In the case of `O=P(O)(O)[C@H]1O[C@@H](CO)[C@@H](O)[C@H](O)[C@@H]1O`, the outcome with Vero [10], in the test on Vero [1], in the test on Vero [2], in the test on Vero [3] and in the test with Vero [7] was inactive. The Cytotoxiciy entry in the test with CCRF-CEM [4], with L1210 and with WIL2 [6] was “No activity” throughout. Further, the Activity entry in the test on Vero [5] is “Slightly active”.

With `O=c1ccn(C2O[C@H](COP(=O)(O)OP(=O)(O)C3O[C@H](CO)[C@@H](O)[C@H](O)[C@H]3O)[C@@H](O)[C@H]2O)c(=O)[nH]1` (stereo partly drawn), the inhibition in test [11] came out at 58%; in test [12] it was 50%.
